Test results: ChEMBL document CHEMBL1250428, “Identification of novel bacterial histidine biosynthesis inhibitors using docking, ensemble rescoring, and whole-cell assays” (Bioorg Med Chem, 2010)
Active and inactive are the calls of the source. The rule behind the calls is not given here.

Legend:
[1] = tested on: Pseudomonas aeruginosa; assay: Antibacterial activity against Pseudomonas aeruginosa PAO1 assessed as growth inhibition at 10 mg/ml after 16 to 20 hrs; assay type: functional, organism-based
How it was run: (§1)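 Disc diffusion: sterile filter discs loaded with 10 µl of a 10 mg/ml compound solution were placed on evenly inoculated LB or minimal medium agar plates and incubated 16–20 h at 37 °C. Growth inhibition around each disc was scored qualitatively (weak, partial, or strong). Controls were 10 µl of 1 mg/ml ampicillin and DMSO.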

[2] = tested on: Escherichia coli; assay: Antibacterial activity against Escherichia coli 1655 assessed as growth inhibition at 10 mg/ml after 16 to 20 hrs in presence of 0.2 mM L-histidine; assay type: functional, organism-based
How it was run: (§2)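 Histidine complementation: minimal medium agar plates were supplemented with 0.2mM L-histidine and evenly inoculated. Filter discs soaked with 10 µl of 10 mg/ml compound were applied, and plates were incubated 16–20 h at 37 °C. Inhibition was scored qualitatively. Ampicillin (10 µl, 1 mg/ml) and DMSO served as controls.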

[3] = tested on: Pseudomonas aeruginosa; assay: Antibacterial activity against Pseudomonas aeruginosa PAO1 assessed as growth inhibition at 10 mg/ml after 16 to 20 hrs in presence of 0.2 mM L-histidine; assay type: functional, organism-based; how it was run: as §2
[4] = tested on: Staphylococcus aureus; assay: Antibacterial activity against clinical isolate of Staphylococcus aureus assessed as growth inhibition at 10 mg/ml after 16 to 20 hrs; assay type: functional, organism-based; how it was run: as §1
[5] = tested on: Escherichia coli; assay: Antibacterial activity against clinical isolate of Escherichia coli assessed as growth inhibition at 10 mg/ml after 16 to 20 hrs; assay type: functional, organism-based; how it was run: as §1
[6] = tested on: Staphylococcus aureus; assay: Antibacterial activity against methicillin-resistant Staphylococcus aureus USA300 assessed as growth inhibition at 10 mg/ml after 16 to 20 hrs; assay type: functional, organism-based
How it was run: (§3)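 Disc diffusion assay. Sterile filter discs soaked with 10 µl of a 10 mg/ml compound solution were placed on evenly inoculated LB or minimal medium agar, then incubated 16–20 h at 37 °C. Growth inhibition was scored by eye on a graded scale from strong inhibition through weak or partial inhibition to none. DMSO served as the negative control.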

[7] = tested on: Staphylococcus aureus; assay: Antibacterial activity against methicillin-resistant Staphylococcus aureus Mu50 assessed as growth inhibition at 10 mg/ml after 16 to 20 hrs; assay type: functional, organism-based; how it was run: as §3
[8] = tested on: Staphylococcus aureus; assay: Antibacterial activity against methicillin-resistant Staphylococcus aureus Mu50 assessed as growth inhibition at 10 mg/ml after 16 to 20 hrs in presence of 0.2 mM L-histidine; assay type: functional, organism-based
How it was run: (§4)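 Histidine complementation disc assay. Discs soaked with 10 µl of a 10 mg/ml compound solution were placed on evenly inoculated minimal medium agar supplemented with 0.2 mM L-histidine, then incubated 16–20 h at 37 °C. Inhibition zones were scored by eye on a graded scale (strong, weak, partial, none).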

[9] = tested on: Staphylococcus aureus; assay: Antibacterial activity against methicillin-resistant Staphylococcus aureus USA300 assessed as growth inhibition at 10 mg/ml after 16 to 20 hrs in presence of 0.2 mM L-histidine; assay type: functional, organism-based; how it was run: as §4
[10] = Cytotoxicity against human CL1 cells expressing hTERT assessed as cell viability at 100 ug/ml after 24 hrs by trypan blue exclusion assay; assay type: cell-based
[11] = tested on: Escherichia coli; assay: Antibacterial activity against Escherichia coli 1655 assessed as growth inhibition at 10 mg/ml after 16 to 20 hrs; assay type: functional, organism-based; how it was run: as §1
[12] = Cytotoxicity against human CL1 cells expressing hTERT assessed as cell viability at 100 ug/ml after 24 hrs by MTT assay; assay type: cell-based
[13] = tested on: Staphylococcus aureus; assay: Antibacterial activity against methicillin-resistant Staphylococcus aureus Mu50 assessed as growth inhibition at 1 mg/ml after 16 to 20 hrs in presence of 0.2 mM L-histidine; assay type: functional, organism-based
How it was run: (§5)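 Discs carrying 10 µl of a 1 mg/ml solution were placed on evenly inoculated minimal medium agar containing 0.2 mM L-histidine, then incubated 16–20 h at 37 °C. Inhibition zones were scored by eye as strong, weak, partial or none.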

[14] = tested on: Escherichia coli; assay: Antibacterial activity against clinical isolate of Escherichia coli assessed as growth inhibition at 1 mg/ml after 16 to 20 hrs; assay type: functional, organism-based
[15] = tested on: Staphylococcus aureus; assay: Antibacterial activity against methicillin-resistant Staphylococcus aureus Mu50 assessed as growth inhibition at 1 mg/ml after 16 to 20 hrs; assay type: functional, organism-based
How it was run: (§6)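 Disc diffusion assay. Filter discs carrying 10 µl of a 1 mg/ml solution were placed on evenly inoculated LB or minimal medium agar plates, then incubated 16–20 h at 37 °C. Growth inhibition was scored by eye on a graded scale (strong, weak, partial, none).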

[16] = tested on: Staphylococcus aureus; assay: Antibacterial activity against clinical isolate of Staphylococcus aureus assessed as growth inhibition at 1 mg/ml after 16 to 20 hrs; assay type: functional, organism-based
[17] = tested on: Staphylococcus aureus; assay: Antibacterial activity against methicillin-resistant Staphylococcus aureus USA300 assessed as growth inhibition at 1 mg/ml after 16 to 20 hrs in presence of 0.2 mM L-histidine; assay type: functional, organism-based; how it was run: as §5
[18] = tested on: Escherichia coli; assay: Antibacterial activity against Escherichia coli 1655 assessed as growth inhibition at 1 mg/ml after 16 to 20 hrs in presence of 0.2 mM L-histidine; assay type: functional, organism-based
[19] = tested on: Pseudomonas aeruginosa; assay: Antibacterial activity against Pseudomonas aeruginosa PAO1 assessed as growth inhibition at 1 mg/ml after 16 to 20 hrs in presence of 0.2 mM L-histidine; assay type: functional, organism-based
[20] = tested on: Escherichia coli; assay: Antibacterial activity against Escherichia coli 1655 assessed as growth inhibition at 1 mg/ml after 16 to 20 hrs; assay type: functional, organism-based
[21] = tested on: Staphylococcus aureus; assay: Antibacterial activity against methicillin-resistant Staphylococcus aureus USA300 assessed as growth inhibition at 1 mg/ml after 16 to 20 hrs; assay type: functional, organism-based; how it was run: as §6

| SMILES | Activity [1] | Activity [2] | Activity [3] | Activity [4] | Activity [5] | Activity [6] | Activity [7] | Activity [8] | Activity [9] | Activity [11] | also measured |
| --- | --- | --- | --- | --- | --- | --- | --- | --- | --- | --- | --- |
| O=C(O)C[C@H](c1ccncc1)c1c[nH]c2ccccc12 | Active | Active | Active | Active | Active | inactive | Active | Active | Active | – | – |
| Cc1ncc(CO)c(CNc2ccc(Oc3ccccc3)cc2)c1O | Active | – | – | Active | – | Active | Active | – | – | Active | Activity [10]: Toxic |
| CN(C)c1ccc(/C=N/Nc2ccc(S(=O)(=O)O)cc2)cc1 | – | – | – | inactive | inactive | inactive | inactive | – | – | – | – |
| O=C(O)c1ccc([C@H](O)[C@@H](O)c2ccccc2)cc1 | inactive | – | – | Active | – | Active | Active | – | – | Active | Activity [10]: Toxic |
| CC(=O)C1=C(O)C(=O)N(CCC(=O)O)[C@@H]1c1ccc(C(C)C)cc1 | Active | Active | Active | inactive | Active | inactive | Active | Active | Active | Active | – |
| Cc1oc(C(=O)O)cc1COc1ccc2c3c(c(=O)oc2c1C)CCC3 | inactive | – | – | Active | inactive | inactive | Active | – | – | inactive | – |
| CCN(CCc1ccccc1)C(=O)CSc1ncccc1C(=O)O | – | Active | Active | – | – | – | – | inactive | inactive | Active | – |
| O=C(O)CCCNC[C@@H](O)Cn1c2ccccc2c2ccccc21 | inactive | inactive | inactive | Active | – | Active | Active | Active | inactive | – | Activity [10]: Non-toxic |
| Cc1c(OCC(=O)O)ccc2c(-c3ccccc3)cc(=O)oc12 | Active | – | – | Active | Active | Active | Active | – | – | Active | Activity [10]: Non-toxic; Activity [12]: Non-toxic |
| O=C(O)C[C@H](NCc1ccco1)C(=O)Cc1ccc(Cl)cc1 | – | – | – | inactive | inactive | inactive | inactive | – | – | inactive | – |
| CCCCc1cc(=O)oc2c(C)c(O[C@H](C)C(=O)O)ccc12 | Active | Active | Active | Active | – | inactive | Active | Active | Active | – | – |
| CSCC[C@@H](NCC[C@H](O)c1ccccc1)C(=O)O | Active | – | – | inactive | inactive | inactive | inactive | – | – | inactive | – |
| C[C@@H](NC[C@@H](O)Cn1c2ccccc2c2ccccc21)C(=O)O | inactive | – | – | inactive | inactive | inactive | inactive | – | – | inactive | – |
| CC1(C)S[C@@H]2[C@H](NC(=O)[C@H](N)c3ccccc3)C(=O)N2[C@H]1C(=O)O [AMPICILLIN] | – | – | – | – | – | – | – | – | – | – | Activity [13]: Active; Activity [14]: Active; Activity [15]: Active; Activity [10]: Non-toxic; Activity [16]: Active; Activity [17]: Active; Activity [18]: inactive; Activity [19]: inactive; Activity [20]: Active; Activity [21]: Active |
| O=C(O)c1cccc(NC(=O)[C@H]2CCCC[C@@H]2C(=O)O)c1 | Active | – | – | inactive | inactive | inactive | inactive | – | – | – | – |
| CC(=O)C1C(O)C(=O)N(c2ccc(C(=O)O)cc2)[C@H]1c1ccccc1 (stereo partly specified) | Active | inactive | inactive | Active | Active | Active | Active | inactive | inactive | Active | – |
| CCc1cc(=O)oc2c3c(c(C)c(OCC(=O)O)c12)OC(C)(C)C=C3 | Active | Active | Active | inactive | inactive | – | Active | inactive | inactive | Active | – |
| O=C1Nc2ccc(Cl)cc2C(c2cccc(O)c2)=N[C@H]1O | Active | – | – | – | – | Active | Active | – | – | Active | – |
